Laboratory results from the M2OR odorant receptor database.
Changes are numbered by the printed parent chain.

Columns and labels:
Details in all cases: stereoisomer not certain
OR5BC C141R = tested on: T1, OR5BC C141R
T1 sequence (whole entry): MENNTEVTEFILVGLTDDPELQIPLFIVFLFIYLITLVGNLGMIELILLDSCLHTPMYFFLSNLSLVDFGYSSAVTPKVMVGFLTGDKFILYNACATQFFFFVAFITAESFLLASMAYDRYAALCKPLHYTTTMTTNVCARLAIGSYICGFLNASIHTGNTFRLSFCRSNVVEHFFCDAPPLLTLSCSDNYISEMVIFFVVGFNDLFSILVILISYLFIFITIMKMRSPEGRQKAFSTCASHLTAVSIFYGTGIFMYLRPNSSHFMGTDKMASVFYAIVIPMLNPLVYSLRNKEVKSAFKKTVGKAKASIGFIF
How it was run: (§1)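 Transient luciferase assays in mammalian cell lines were common, though methods varied by source. The values come from published papers and their supplementary material, with extra details from the original authors when needed. Responsive refers to a measured signal the original authors judged statistically different from baseline, and non-responsive (inactive) to the remainder.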

OR5BH L80I I85M = tested on: T2, OR5BH L80I I85M
T2 sequence (whole entry): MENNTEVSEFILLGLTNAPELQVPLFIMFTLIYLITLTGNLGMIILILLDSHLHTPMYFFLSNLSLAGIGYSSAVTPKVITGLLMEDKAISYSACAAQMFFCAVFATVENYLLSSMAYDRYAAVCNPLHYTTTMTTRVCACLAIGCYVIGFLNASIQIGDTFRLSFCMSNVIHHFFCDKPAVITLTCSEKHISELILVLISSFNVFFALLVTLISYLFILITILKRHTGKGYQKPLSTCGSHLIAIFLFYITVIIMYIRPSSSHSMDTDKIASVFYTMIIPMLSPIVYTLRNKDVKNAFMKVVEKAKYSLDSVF
How it was run: as §1

OR5BH L80I = tested on: T3, OR5BH L80I
T3 sequence (whole entry): T2 sequence (whole entry) with M85I
How it was run: as §1

OR5C1 (Homo sapiens) = target: T4, OR5C1 (Homo sapiens) (UniProt Q8NGR4)
T4 sequence (whole entry): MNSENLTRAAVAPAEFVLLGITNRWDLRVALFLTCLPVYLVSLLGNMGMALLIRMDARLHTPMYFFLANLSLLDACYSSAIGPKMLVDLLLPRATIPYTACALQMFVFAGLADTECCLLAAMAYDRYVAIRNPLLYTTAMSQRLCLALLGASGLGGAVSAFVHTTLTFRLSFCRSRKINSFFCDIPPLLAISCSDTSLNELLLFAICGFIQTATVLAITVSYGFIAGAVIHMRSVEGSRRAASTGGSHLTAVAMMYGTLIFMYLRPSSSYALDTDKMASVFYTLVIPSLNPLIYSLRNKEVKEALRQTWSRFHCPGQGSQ
How it was run: as §1

OR5D13 (Homo sapiens) = target: T5, OR5D13 (Homo sapiens) (UniProt Q8NGL4)
T5 sequence (whole entry): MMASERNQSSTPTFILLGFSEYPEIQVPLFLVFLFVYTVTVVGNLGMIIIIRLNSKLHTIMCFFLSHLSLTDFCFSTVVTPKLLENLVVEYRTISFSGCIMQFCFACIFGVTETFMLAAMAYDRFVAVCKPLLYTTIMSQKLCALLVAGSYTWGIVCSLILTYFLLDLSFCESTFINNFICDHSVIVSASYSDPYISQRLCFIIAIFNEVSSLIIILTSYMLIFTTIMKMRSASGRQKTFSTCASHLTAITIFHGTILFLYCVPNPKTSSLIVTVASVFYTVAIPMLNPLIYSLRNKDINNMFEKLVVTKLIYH
How it was run: as §1

OR5D14 (Homo sapiens) = target: T6, OR5D14 (Homo sapiens) (UniProt Q8NGL3)
T6 sequence (whole entry): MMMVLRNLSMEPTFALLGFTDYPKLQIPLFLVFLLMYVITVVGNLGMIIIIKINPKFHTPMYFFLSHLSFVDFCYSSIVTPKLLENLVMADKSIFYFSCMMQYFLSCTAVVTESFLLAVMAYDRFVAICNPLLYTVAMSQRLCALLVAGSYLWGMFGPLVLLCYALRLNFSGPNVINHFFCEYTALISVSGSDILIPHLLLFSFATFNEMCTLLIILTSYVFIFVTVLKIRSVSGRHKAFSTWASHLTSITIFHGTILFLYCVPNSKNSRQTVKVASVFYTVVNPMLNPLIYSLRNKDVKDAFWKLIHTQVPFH
How it was run: as §1

OR5D16 (Homo sapiens) = target: T7, OR5D16 (Homo sapiens) (UniProt Q8NGK9)
T7 sequence (whole entry): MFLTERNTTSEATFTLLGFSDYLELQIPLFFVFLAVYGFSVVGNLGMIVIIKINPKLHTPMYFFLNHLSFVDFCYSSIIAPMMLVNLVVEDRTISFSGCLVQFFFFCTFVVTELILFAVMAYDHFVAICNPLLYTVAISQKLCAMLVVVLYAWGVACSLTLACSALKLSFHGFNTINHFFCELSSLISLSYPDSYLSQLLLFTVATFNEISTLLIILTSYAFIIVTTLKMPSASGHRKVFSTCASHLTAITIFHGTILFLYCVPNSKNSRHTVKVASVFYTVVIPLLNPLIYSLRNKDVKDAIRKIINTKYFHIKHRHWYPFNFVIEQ
How it was run: as §1

OR5D18 (Homo sapiens) = target: T8, OR5D18 (Homo sapiens) (UniProt Q8NGL1)
T8 sequence (whole entry): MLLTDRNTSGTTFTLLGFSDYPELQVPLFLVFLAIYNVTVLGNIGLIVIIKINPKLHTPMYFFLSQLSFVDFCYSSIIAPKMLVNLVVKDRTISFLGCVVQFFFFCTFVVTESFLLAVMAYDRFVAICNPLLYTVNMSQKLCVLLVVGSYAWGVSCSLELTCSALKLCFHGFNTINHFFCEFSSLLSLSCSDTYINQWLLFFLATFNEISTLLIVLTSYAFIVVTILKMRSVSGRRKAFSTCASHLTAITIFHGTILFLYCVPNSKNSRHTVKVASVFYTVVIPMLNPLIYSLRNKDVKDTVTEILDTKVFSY
How it was run: as §1

OR5DD C62Y = tested on: T9, OR5DD C62Y
T9 sequence (whole entry): T5 sequence (whole entry) with C62Y
How it was run: as §1

OR5DE S249A L290P = tested on: T10, OR5DE S249A L290P
T10 sequence (whole entry): T6 sequence (whole entry) with S249A, L290P
How it was run: as §1

OR5DG A156T = tested on: T11, OR5DG A156T
T11 sequence (whole entry): T7 sequence (whole entry) with A156T
How it was run: as §1

OR5DI = tested on: T12, OR5DI
T12 sequence (whole entry): T8 sequence (whole entry) with N136D
How it was run: as §1

OR5F1 (Homo sapiens) = target: T13, OR5F1 (Homo sapiens) (UniProt O95221)
T13 sequence (whole entry): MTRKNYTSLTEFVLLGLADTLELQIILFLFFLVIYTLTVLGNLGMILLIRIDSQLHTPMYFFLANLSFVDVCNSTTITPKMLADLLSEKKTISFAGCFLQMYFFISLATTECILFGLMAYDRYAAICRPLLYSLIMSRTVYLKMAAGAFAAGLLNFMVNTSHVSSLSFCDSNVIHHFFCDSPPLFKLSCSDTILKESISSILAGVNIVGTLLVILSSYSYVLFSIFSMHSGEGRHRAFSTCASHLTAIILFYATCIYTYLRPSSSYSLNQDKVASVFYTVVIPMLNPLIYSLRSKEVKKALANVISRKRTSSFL
How it was run: as §1

OR5F1 = tested on: T14, OR5F1
T14 sequence (whole entry): T13 sequence (whole entry) with S294N
How it was run: as §1

OR5H1 (Homo sapiens) = target: T15, OR5H1 (Homo sapiens) (UniProt A6NKK0)
T15 sequence (whole entry): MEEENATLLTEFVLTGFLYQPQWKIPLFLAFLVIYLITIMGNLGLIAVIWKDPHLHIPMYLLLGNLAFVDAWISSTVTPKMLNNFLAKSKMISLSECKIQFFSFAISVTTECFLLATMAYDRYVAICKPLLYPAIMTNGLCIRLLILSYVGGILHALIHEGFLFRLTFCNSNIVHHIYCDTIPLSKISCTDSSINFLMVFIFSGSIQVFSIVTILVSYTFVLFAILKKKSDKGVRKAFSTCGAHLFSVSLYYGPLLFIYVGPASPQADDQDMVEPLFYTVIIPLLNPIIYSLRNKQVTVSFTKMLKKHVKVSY
How it was run: as §1

OR5H1 F17L A30T H56Q = tested on: T16, OR5H1 F17L A30T H56Q
T16 sequence (whole entry): T15 sequence (whole entry) with F17L, A30T, H56Q
How it was run: as §1

OR5H1 T181N = tested on: T17, OR5H1 T181N
T17 sequence (whole entry): T15 sequence (whole entry) with T181N
How it was run: as §1

OR5H14 (Homo sapiens) = target: T18, OR5H14 (Homo sapiens) (UniProt A6NHG9)
T18 sequence (whole entry): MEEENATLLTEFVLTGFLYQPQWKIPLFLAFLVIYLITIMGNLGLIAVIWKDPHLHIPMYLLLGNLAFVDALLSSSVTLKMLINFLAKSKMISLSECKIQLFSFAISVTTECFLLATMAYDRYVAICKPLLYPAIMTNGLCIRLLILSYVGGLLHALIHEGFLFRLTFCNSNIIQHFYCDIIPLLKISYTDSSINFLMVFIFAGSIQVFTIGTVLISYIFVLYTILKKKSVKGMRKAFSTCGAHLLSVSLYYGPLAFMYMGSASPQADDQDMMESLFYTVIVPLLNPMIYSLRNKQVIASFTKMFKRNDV
How it was run: as §1

OR5H15 (Homo sapiens) = target: T19, OR5H15 (Homo sapiens) (UniProt A6NDH6)
T19 sequence (whole entry): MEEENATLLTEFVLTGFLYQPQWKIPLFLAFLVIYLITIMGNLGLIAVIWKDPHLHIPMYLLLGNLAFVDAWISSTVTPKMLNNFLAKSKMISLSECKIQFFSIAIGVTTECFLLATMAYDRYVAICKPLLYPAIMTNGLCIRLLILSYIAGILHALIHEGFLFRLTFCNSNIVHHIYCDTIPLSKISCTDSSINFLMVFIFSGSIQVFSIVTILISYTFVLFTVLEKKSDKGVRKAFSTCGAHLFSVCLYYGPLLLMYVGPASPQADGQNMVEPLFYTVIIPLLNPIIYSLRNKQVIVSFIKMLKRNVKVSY
How it was run: as §1

OR5G3 (Homo sapiens) = OR5G3 (Homo sapiens) (UniProt P0C626)
How it was run: as §1

Measured: odorant receptor agonist call;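 also: active if original authors judged signal statistically different from baseline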

OR5G3 (Homo sapiens), sequence (P0C626 whole entry): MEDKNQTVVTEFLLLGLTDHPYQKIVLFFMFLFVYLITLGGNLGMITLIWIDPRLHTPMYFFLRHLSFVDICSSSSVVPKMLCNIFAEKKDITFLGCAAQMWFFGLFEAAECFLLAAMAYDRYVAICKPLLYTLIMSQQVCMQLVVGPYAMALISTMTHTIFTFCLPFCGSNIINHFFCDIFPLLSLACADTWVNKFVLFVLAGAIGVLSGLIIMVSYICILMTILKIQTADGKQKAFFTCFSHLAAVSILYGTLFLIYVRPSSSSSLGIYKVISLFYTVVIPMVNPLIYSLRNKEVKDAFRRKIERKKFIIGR

CC1=C(O)C(=O)C(C)O1 (centres undefined)
not listed: OR5G3 (Homo sapiens)
inactive: all other assays above

Cc1cnc(C)c(C)n1
not listed: OR5G3 (Homo sapiens)
inactive: all other assays above

CCCCCCC=CCCC=O
not listed: OR5H1 T181N | OR5G3 (Homo sapiens)
inactive: all other assays above

CCCC(S)CCOC(C)=O (centres undefined)
not listed: OR5G3 (Homo sapiens)
inactive: all other assays above

CCC1OC(=O)C(O)=C1C (centres undefined)
not listed: OR5G3 (Homo sapiens)
inactive: all other assays above

CCCCCC(=O)C(C)C(C)=O (centres undefined)
inactive: OR5C1 (Homo sapiens) | OR5D13 (Homo sapiens) | OR5D14 (Homo sapiens) | OR5D16 (Homo sapiens) | OR5D18 (Homo sapiens) | OR5F1 (Homo sapiens) | OR5H1 (Homo sapiens) | OR5H14 (Homo sapiens) | OR5H15 (Homo sapiens)

CC(CO)CS (centres undefined)
inactive: OR5C1 (Homo sapiens) | OR5D13 (Homo sapiens) | OR5D14 (Homo sapiens) | OR5D16 (Homo sapiens) | OR5D18 (Homo sapiens) | OR5F1 (Homo sapiens) | OR5H1 (Homo sapiens) | OR5H14 (Homo sapiens) | OR5H15 (Homo sapiens)

CCCCCC(S)C(C)CO (centres undefined)
inactive: OR5C1 (Homo sapiens) | OR5D13 (Homo sapiens) | OR5D14 (Homo sapiens) | OR5D16 (Homo sapiens) | OR5D18 (Homo sapiens) | OR5F1 (Homo sapiens) | OR5H1 (Homo sapiens) | OR5H14 (Homo sapiens) | OR5H15 (Homo sapiens)

CC1=NC(C)C(C)S1 (centres undefined)
not listed: OR5G3 (Homo sapiens)
inactive: all other assays above

CCC1OC(C)=C(O)C1=O (centres undefined)
not listed: OR5G3 (Homo sapiens)
inactive: all other assays above

CC1CCCCCCCCCCCCC(=O)C1 (centres undefined)
inactive: OR5C1 (Homo sapiens) | OR5D13 (Homo sapiens) | OR5D14 (Homo sapiens) | OR5D16 (Homo sapiens) | OR5D18 (Homo sapiens) | OR5F1 (Homo sapiens) | OR5G3 (Homo sapiens) | OR5H14 (Homo sapiens) | OR5H15 (Homo sapiens)

CCCCC(S)C(C)CO (centres undefined)
inactive: OR5C1 (Homo sapiens) | OR5D13 (Homo sapiens) | OR5D14 (Homo sapiens) | OR5D16 (Homo sapiens) | OR5D18 (Homo sapiens) | OR5F1 (Homo sapiens) | OR5H1 (Homo sapiens) | OR5H14 (Homo sapiens) | OR5H15 (Homo sapiens)

CC(=O)c1c(C)c([N+](=O)[O-])c(C(C)(C)C)c([N+](=O)[O-])c1C
inactive: OR5C1 (Homo sapiens) | OR5D13 (Homo sapiens) | OR5D14 (Homo sapiens) | OR5D16 (Homo sapiens) | OR5D18 (Homo sapiens) | OR5F1 (Homo sapiens) | OR5G3 (Homo sapiens) | OR5H14 (Homo sapiens) | OR5H15 (Homo sapiens)

CCC(S)C(C)CO (centres undefined)
inactive: OR5C1 (Homo sapiens) | OR5D13 (Homo sapiens) | OR5D14 (Homo sapiens) | OR5D16 (Homo sapiens) | OR5D18 (Homo sapiens) | OR5F1 (Homo sapiens) | OR5H1 (Homo sapiens) | OR5H14 (Homo sapiens) | OR5H15 (Homo sapiens)

CC1=C(O)C(=O)OC1C (centres undefined)
not listed: OR5G3 (Homo sapiens)
inactive: all other assays above
